Measured values taken from ChEMBL document CHEMBL1133549, “N4-(omega-Aminoalkyl)-1-[(omega-aminoalkyl)amino]-4- acridinecarboxamides: novel, potent, cytotoxic, and DNA-binding agents” (J Med Chem, 2000).

system: A2780; assay: The compound was tested for cytotoxic activity against A2780 cell line(human ovarian carcinoma ); format: functional, cell-based; conditions: not given
Method in brief: (§1)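 Human ovarian carcinoma cells (100–5000) were plated and allowed to adhere overnight. Drug was diluted from DMSO stock into aqueous solution at pH 7.0 and applied continuously for 96 h at 37 °C. Growth was read by SRB protein staining. IC50 is 50% growth inhibition versus drug-free controls, from a representative experiment with 4 replicate wells per concentration and 8 control wells.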

SMILES	IC50 [µM]
O=C(NCCN1CCOCC1)c1ccc(NCCN2CCOCC2)c2cc3ccccc3nc12	2.3
CN(C)CCNC(=O)c1ccc(Cl)c2cc3ccccc3nc12	2.05
O=C(NCCN1CCCCC1)c1ccc(NCCN2CCCCC2)c2cc3ccccc3nc12	0.1
CCN(CC)CCNC(=O)c1ccc(NCCN(CC)CC)c2cc3ccccc3nc12	0.415
CN(C)CCNC(=O)c1cccc2cc3ccccc3nc12	0.51
COc1ccc2nc3c(C(=O)NCCN(C)C)ccc(NCCN(C)C)c3cc2c1	0.096
NCCNC(=O)c1ccc(NCCN)c2cc3ccccc3nc12	12
CN(C)CCNC(=O)c1ccc(NCCN(C)C)c2cc3cc(N)ccc3nc12 [listing 1 of 2 here]	0.32
CN(C)CCNC(=O)c1ccc(NCCN(C)C)c2cc3cc(N)ccc3nc12 [listing 2 of 2 here]	0.32

system: A2780cisR; assay: The compound was tested for cytotoxic activity against A2780cisR cell line(human ovarian carcinoma; format: functional, cell-based; conditions: not given; method in brief: as §1

SMILES	IC50 [µM]
CCN(CC)CCNC(=O)c1ccc(NCCN(CC)CC)c2cc3ccccc3nc12	0.475

system: A2780cisR; assay: The compound was tested for cytotoxic activity against A2780cisR cell line(human ovarian carcinoma ); format: functional, cell-based; conditions: not given; method in brief: as §1

SMILES	IC50 [µM]
O=C(NCCN1CCOCC1)c1ccc(NCCN2CCOCC2)c2cc3ccccc3nc12	2.5
CN(C)CCNC(=O)c1ccc(Cl)c2cc3ccccc3nc12	2.04
O=C(NCCN1CCCCC1)c1ccc(NCCN2CCCCC2)c2cc3ccccc3nc12	0.12
CN(C)CCNC(=O)c1cccc2cc3ccccc3nc12	0.57
NCCNC(=O)c1ccc(NCCN)c2cc3ccccc3nc12	3.15
CN(C)CCNC(=O)c1ccc(NCCN(C)C)c2cc3cc(N)ccc3nc12 [listing 2 of 2 here]	0.365

same assay, conditions: Homo sapiens, A2780cisR

SMILES	IC50 [µM]
CN(C)CCNC(=O)c1ccc(NCCN(C)C)c2cc3cc(N)ccc3nc12 [listing 1 of 2 here]	0.365

system: A2780cisR; assay: The compound was tested for cytotoxic activity against A2780cisR cell line(human ovarian carcinoma); format: functional, cell-based; conditions: not given; method in brief: as §1

SMILES	IC50 [µM]
COc1ccc2nc3c(C(=O)NCCN(C)C)ccc(NCCN(C)C)c3cc2c1	0.125

system: CH1; assay: The compound was tested for cytotoxic activity against CH1 cell line(human ovarian carcinoma ); format: functional, cell-based; conditions: not given; method in brief: as §1

SMILES	IC50 [µM]
O=C(NCCN1CCOCC1)c1ccc(NCCN2CCOCC2)c2cc3ccccc3nc12	1.85
CN(C)CCNC(=O)c1ccc(Cl)c2cc3ccccc3nc12	1.75
O=C(NCCN1CCCCC1)c1ccc(NCCN2CCCCC2)c2cc3ccccc3nc12	0.135
CCN(CC)CCNC(=O)c1ccc(NCCN(CC)CC)c2cc3ccccc3nc12	0.185
CN(C)CCNC(=O)c1cccc2cc3ccccc3nc12	0.48
COc1ccc2nc3c(C(=O)NCCN(C)C)ccc(NCCN(C)C)c3cc2c1	0.05
NCCNC(=O)c1ccc(NCCN)c2cc3ccccc3nc12	1.2
CN(C)CCNC(=O)c1ccc(NCCN(C)C)c2cc3cc(N)ccc3nc12 [listing 1 of 2 here]	0.089
CN(C)CCNC(=O)c1ccc(NCCN(C)C)c2cc3cc(N)ccc3nc12 [listing 2 of 2 here]	0.089

system: not listed separately; assay: (§2) The compound was tested for cytotoxic activity against CH1/Cs cell line(human ovarian carcinoma); format: functional, cell-based; conditions: not given; method in brief: as §1

SMILES	IC50 [µM]
O=C(NCCN1CCOCC1)c1ccc(NCCN2CCOCC2)c2cc3ccccc3nc12	2.15
CN(C)CCNC(=O)c1ccc(Cl)c2cc3ccccc3nc12	1.9
O=C(NCCN1CCCCC1)c1ccc(NCCN2CCCCC2)c2cc3ccccc3nc12	0.11
CCN(CC)CCNC(=O)c1ccc(NCCN(CC)CC)c2cc3ccccc3nc12	0.375
CN(C)CCNC(=O)c1cccc2cc3ccccc3nc12	0.53
COc1ccc2nc3c(C(=O)NCCN(C)C)ccc(NCCN(C)C)c3cc2c1	0.044
NCCNC(=O)c1ccc(NCCN)c2cc3ccccc3nc12	1.55

system: CH1; assay: as §2; format: functional, cell-based; conditions: not given; method in brief: as §1

SMILES	IC50 [µM]
CN(C)CCNC(=O)c1ccc(NCCN(C)C)c2cc3cc(N)ccc3nc12 [listing 1 of 2 here]	0.1
CN(C)CCNC(=O)c1ccc(NCCN(C)C)c2cc3cc(N)ccc3nc12 [listing 2 of 2 here]	0.1

system: Nucleic Acid; assay: Binding affinity against CT-DNA from calf thymus DNA; format: nucleic-acid assay; conditions: Bos taurus
Method in brief: (§3)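 Ethidium displacement measured fluorometrically at 20 °C (excitation 546 nm, emission 595 nm). Buffer was 10 mM Na2HPO4, 10 mM NaH2PO4, 1 mM EDTA, pH 7.0, with 1.26 µM ethidium bromide and 1 µM of CT-DNA, [poly(dA-dT)]2 or [poly(dG-dC)]2. Drug was added serially from a ~5 mM DMSO stock. C50 (50% loss of bound-ethidium fluorescence) is the mean of three determinations. Kapp = 1.26/C50 × 10^7.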

K app [M⁻¹]	SMILES
4.4e+06	O=C(NCCN1CCOCC1)c1ccc(NCCN2CCOCC2)c2cc3ccccc3nc12
3.4e+07	O=C(NCCN1CCCCC1)c1ccc(NCCN2CCCCC2)c2cc3ccccc3nc12
1.5e+08	CCN(CC)CCNC(=O)c1ccc(NCCN(CC)CC)c2cc3ccccc3nc12
8.5e+07	NCCNC(=O)c1ccc(NCCN)c2cc3ccccc3nc12

The next lines start with the molecule.

SMILES	K app [M⁻¹]
CN(C)CCNC(=O)c1cccc2cc3ccccc3nc12	1.1e+06
COc1ccc2nc3c(C(=O)NCCN(C)C)ccc(NCCN(C)C)c3cc2c1	1.9e+07

system: HT-29; assay: The compound was tested for cytotoxic activity against HT-29 cell line(human colon adeno carcinoma); format: functional, cell-based; conditions: not given
Method in brief: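 HT29 colon adenocarcinoma cells at 2.5×10^4 cells/mL received drug under protracted exposure for 144 h. Assays were run in triplicate.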

SMILES	IC50 [µM]
O=C(NCCN1CCOCC1)c1ccc(NCCN2CCOCC2)c2cc3ccccc3nc12	2.7
CN(C)CCNC(=O)c1ccc(Cl)c2cc3ccccc3nc12	0.79
O=C(NCCN1CCCCC1)c1ccc(NCCN2CCCCC2)c2cc3ccccc3nc12	0.44
CCN(CC)CCNC(=O)c1ccc(NCCN(CC)CC)c2cc3ccccc3nc12	0.58
CN(C)CCNC(=O)c1cccc2cc3ccccc3nc12	0.99
COc1ccc2nc3c(C(=O)NCCN(C)C)ccc(NCCN(C)C)c3cc2c1	0.56
NCCNC(=O)c1ccc(NCCN)c2cc3ccccc3nc12	6.94
CN(C)CCNC(=O)c1ccc(NCCN(C)C)c2cc3cc(N)ccc3nc12 [listing 1 of 2 here]	0.7
CN(C)CCNC(=O)c1ccc(NCCN(C)C)c2cc3cc(N)ccc3nc12 [listing 2 of 2 here]	0.7

system: Nucleic Acid; assay: Tested for binding affinity against AT from [poly(dA-dT)]2.; format: nucleic-acid assay; conditions: not given; method in brief: as §3

K app [M⁻¹]	SMILES
5e+06	O=C(NCCN1CCOCC1)c1ccc(NCCN2CCOCC2)c2cc3ccccc3nc12
2.7e+07	O=C(NCCN1CCCCC1)c1ccc(NCCN2CCCCC2)c2cc3ccccc3nc12
1.7e+07	CCN(CC)CCNC(=O)c1ccc(NCCN(CC)CC)c2cc3ccccc3nc12
2.2e+07	NCCNC(=O)c1ccc(NCCN)c2cc3ccccc3nc12

The remaining lines, values behind:

SMILES	K app [M⁻¹]
CN(C)CCNC(=O)c1cccc2cc3ccccc3nc12	1.4e+06
COc1ccc2nc3c(C(=O)NCCN(C)C)ccc(NCCN(C)C)c3cc2c1	1.4e+07

system: Nucleic Acid; assay: Binding affinity against GC from [poly(dG-dC)]2.; format: nucleic-acid assay; conditions: not given; method in brief: as §3

K app [M⁻¹]	SMILES
3e+06	O=C(NCCN1CCOCC1)c1ccc(NCCN2CCOCC2)c2cc3ccccc3nc12
6.3e+07	O=C(NCCN1CCCCC1)c1ccc(NCCN2CCCCC2)c2cc3ccccc3nc12
9.1e+07	CCN(CC)CCNC(=O)c1ccc(NCCN(CC)CC)c2cc3ccccc3nc12
5.6e+07	NCCNC(=O)c1ccc(NCCN)c2cc3ccccc3nc12

More lines, now with the values behind:

SMILES	K app [M⁻¹]
CN(C)CCNC(=O)c1cccc2cc3ccccc3nc12	1e+06
COc1ccc2nc3c(C(=O)NCCN(C)C)ccc(NCCN(C)C)c3cc2c1	5.9e+07

system: SK-OV-3; assay: The compound was tested for cytotoxic activity against SKOV-3 cell line(human ovarian carcinoma ); format: functional, cell-based; conditions: not given; method in brief: as §1

SMILES	IC50 [µM]
O=C(NCCN1CCOCC1)c1ccc(NCCN2CCOCC2)c2cc3ccccc3nc12	3.2
CN(C)CCNC(=O)c1ccc(Cl)c2cc3ccccc3nc12	3.3
O=C(NCCN1CCCCC1)c1ccc(NCCN2CCCCC2)c2cc3ccccc3nc12	0.14
CCN(CC)CCNC(=O)c1ccc(NCCN(CC)CC)c2cc3ccccc3nc12	0.5
CN(C)CCNC(=O)c1cccc2cc3ccccc3nc12	0.98
COc1ccc2nc3c(C(=O)NCCN(C)C)ccc(NCCN(C)C)c3cc2c1	0.06
NCCNC(=O)c1ccc(NCCN)c2cc3ccccc3nc12	12
CN(C)CCNC(=O)c1ccc(NCCN(C)C)c2cc3cc(N)ccc3nc12 [listing 1 of 2 here]	0.155
CN(C)CCNC(=O)c1ccc(NCCN(C)C)c2cc3cc(N)ccc3nc12 [listing 2 of 2 here]	0.155
